In ChEMBL document CHEMBL3407337, “Molecular design, synthesis and biological research of novel pyridyl acridones as potent DNA-binding and apoptosis-inducing agents” (Eur J Med Chem, 2015):
Active and inactive are the calls of the source. The rule behind the calls is not given here.

Key:
[1] = system: K562; assay: Induction of apoptosis in human K562 cells assessed as early apoptotic cells at 2.5 uM after 48 hrs by annexin V/PI staining based flow cytometry (reference value: 3.89 %); format: functional
[2] = system: K562; assay: Induction of apoptosis in human K562 cells after 48 hrs by annexin V/PI staining based flow cytometry; format: functional, cell-based
[3] = system: K562; assay: Induction of apoptosis in human K562 cells assessed as cleavage of caspase-7 at 1 uM after 36 hrs by Western blot analysis; format: functional, cell-based
In short: (§1)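 K562 cells in 6 cm dishes treated 36 h at various concentrations. Cells lysed on ice for 0.5 h and spun at 20,000 g. Protein measured by BCA. Lysates run on 12% SDS-PAGE and transferred to PVDF. Membranes blocked in 5% milk and probed overnight at 4 °C with primary antibody against cleaved caspase-9, -7, -3, cleaved PARP or Bcl-XL.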

[4] = system: K562; assay: Induction of apoptosis in human K562 cells assessed as reduction in Bcl-XL protein expression at 1 uM after 36 hrs by Western blot analysis; format: functional, cell-based; in short: as §1
[5] = system: K562; assay: Induction of apoptosis in human K562 cells assessed as loss of mitochondrial membrane potential at 1 uM after 24 hrs by JC-1 staining based fluorescence microscopy; format: functional, cell-based
In short: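 K562 cells exposed to 1 μM for 24 h. Stained with a JC-1 kit and viewed by fluorescence microscopy (red aggregates versus green monomers). Untreated cells served as blank; CCCP at 10 μM as positive control.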

[6] = system: U-251; assay: Antiproliferative activity against human U251 cells after 48 hrs by MTT assay; format: functional, cell-based; details: U-251, 48 h
In short: (§2)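 Adherent lines seeded at 6×10^3 cells/well and allowed 12 h attachment. Media: NCI-H520 and HeLa RPMI-1640; HepG2, MCF-7, CNE-2, A375, A172 and U118-MG DMEM; U251 MEM-EBSS; all with 10% FBS, 37 °C, 5% CO2. Dosed 48 h at final 50, 25, 10, 1 and 0.1 μM. MTT 4 h, formazan dissolved in DMSO, A490. IC50 from the dose series.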

[7] = system: HeLa; assay: Antiproliferative activity against human HeLa cells after 48 hrs by MTT assay; format: functional, cell-based; in short: as §2
[8] = Antiproliferative activity against human CNE2 cells after 48 hrs by MTT assay; format: functional, cell-based; details: CNE-2, 48 h; in short: as §2
[9] = Antiproliferative activity against human U118MG cells after 48 hrs by MTT assay; format: functional, cell-based; details: U-118-MG; in short: as §2
[10] = system: HepG2; assay: Antiproliferative activity against human HepG2 cells after 48 hrs by MTT assay; format: functional, cell-based; details: HepG2, 48 h; in short: as §2
[11] = system: MCF7; assay: Antiproliferative activity against human MCF7 cells after 48 hrs by MTT assay; format: functional, cell-based; details: MCF7, 48 h; in short: as §2
[12] = system: Calf thymus DNA; assay: Binding affinity to calf thymus DNA assessed as increase in DNA viscosity at 6 to 36 uM by viscosity method; format: nucleic-acid assay; details: Bos taurus
In short: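 ct DNA at 200 μM in Tris-HCl buffer, compound at 6–36 μM, viscometer held at 25.0 °C. Flow times read in triplicate and averaged. η = (t−t0)/t0; (η/η0)^1/3 plotted against the compound:DNA ratio.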

[13] = system: K562; assay: Induction of apoptosis in human K562 cells assessed as early apoptotic cells at 0.5 uM after 48 hrs by annexin V/PI staining based flow cytometry (reference value: 3.89 %); format: functional
[14] = system: K562; assay: Induction of apoptosis in human K562 cells assessed as late apoptotic cells at 0.5 uM after 48 hrs by annexin V/PI staining based flow cytometry (reference value: 0.26 %); format: functional

- IC50 [6]: 790 nM
- IC50 [7]: 3790 nM
- IC50 [10]: 320 nM
- IC50 [11]: 2550 nM
- Activity [12]: Active
Structure (SMILES): Cc1cccc2c(=O)c3c(NCc4ccncc4)ccc(C(=O)NCCN(C)C)c3[nH]c12
- Activity [1]: 54.93%
- Activity [2]: Dose-dependent effect
- Activity [3]: Active
- Activity [4]: Active
- Activity [5]: Active
- IC50 [8]: 980 nM
- IC50 [9]: 1080 nM
- Activity [13]: 23.13%
- Activity [14]: 2.13%
